The source made the active and inactive calls. No cut-off for these calls is given here.

The values that follow come from ChEMBL document CHEMBL2146382, “Cytotoxic and antineoplastic activity of timosaponin A-III for human colon cancer cells” (J Nat Prod, 2011).

In one data set the test system is Mus musculus. The data set is described as follows: Toxicity in human HCT15 cells xenografted nude BALB/c mouse assessed as body weight changes at 2 to 5 mg/kg, ip administered 3 times a week for 4 weeks measured after 9 to 30 days. In kind it is organism-based, HCT-15. Also on record: route intraperitoneal. Particulars: in vivo. A digest of the protocol:
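HCT-15 cells (2 × 10^6) were injected subcutaneously into the flank of BALB/c-nu (nu/nu) mice. Dosing began once tumours reached ca. 80 mm3, with mice randomised to groups of five. Compound (2 or 5 mg/kg) in ethanol-cremophor-H2O (0.5:0.5:99) was given ip three times weekly for four weeks. Controls received equal-volume vehicle. Body weight was monitored over the testing period, with tumour measurements over 30 days.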
Background: Xenograft models place foreign cells or tissue in a host animal.

Data set [1] deals with HCT-15. The data set is described as follows: Cytotoxicity against human HCT15 cells assessed as morphological changes with distinct rounded shapes and detachment at 5 to 20 uM by phase-contrast microscopy. It counts as functional, cell-based. As to conditions: TDE = time-dependent effect. A digest of the protocol:
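HCT-15 cells treated with 0–20 μM for 12 and 24 h, vehicle-treated controls; morphology examined and photographed under phase-contrast microscope.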

Data set [2] deals with HCT-15. The data set can be described thus: Induction of apoptosis in human HCT15 cells assessed as DNA fragmentation at 5 to 20 uM after 24 hrs by agarose-gel electrophoresis. In kind it is functional, cell-based. A digest of the protocol: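 HCT-15 cells seeded 1 × 10^6 per 100 mm dish, after 24 h given fresh medium with compound (0–20 μM) for 24 h; lysed in 50 mM Tris-HCl pH 7.5/20 mM EDTA/1% NP-40, RNase A then proteinase K digestion, ethanol/ammonium acetate precipitation; 4 μg DNA on 2% agarose, SYBR Gold stain.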

The subject of data set [3] is HCT-15. The data set is described as follows: Induction of apoptosis in human HCT15 cells assessed as suppression of procaspase-9 expression at 5 to 20 uM after 12 to 24 hrs by Western blot analysis. In kind it is functional, cell-based. In outline:
(§1)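 HCT-15 cells (RPMI, 10% heat-inactivated FBS, antibiotics-antimycotics, 37 C, 5% CO2) exposed to compound. Cells lysed, protein measured by BCA, 30-50 μg per lane resolved on 10% SDS-PAGE and electroblotted to PVDF. Membranes blocked 1 h in 5% nonfat milk/PBST, probed with primary antibodies overnight at 4 C, then HRP anti-mouse IgG 1:1500 for 3 h at room temperature. Detection by ECL; β-actin antibody available.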
For orientation: In western blotting, separated proteins are transferred to a membrane and probed.

Data set [4] relates to HCT-15. The data set can be described thus: Cell cycle arrest in human HCT15 cells assessed as change in PCNA level at 5 to 20 uM after 12 to 24 hrs by Western blot analysis.
Data set [5] has as its system HCT-15. The data set is described as follows: Growth inhibition of human HCT15 cells. In kind it is functional, cell-based. A digest of the protocol: (§2)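 SRB assay: cells at 5 × 10^4 cells/mL were exposed to a concentration series for 3 days, fixed with 10% TCA and stained with sulforhodamine B. Survival was expressed as % of solvent-treated control and IC50 taken by nonlinear regression of % survival versus concentration. Media held 10% heat-inactivated FBS plus antibiotics: RPMI (HCT-15, HCT 116, HT-29), RPMI with 25 mM HEPES (SW480, SW620), DMEM (MRC-5, Hs68). Cultures were kept at 37 C, 5% CO2.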

The subject of data set [6] is HCT-15. The data set can be described thus: Induction of apoptosis in human HCT15 cells assessed as increase in caspase-8 expression at 5 to 20 uM by Western blot analysis. In kind it is functional, cell-based. In outline:
as §1

The subject of the next data set is SW-620. The data set is described as follows: Growth inhibition of human SW620 cells. In kind it is functional, cell-based. In outline:
as §2

The test system of data set [7] is HCT-15. The data set can be described thus: Induction of apoptosis in human HCT15 cells assessed as suppression of procaspase-8 expression at 5 to 20 uM after 12 to 24 hrs by Western blot analysis. It counts as functional, cell-based. In outline:
as §1

Data set [8] concerns HCT-15. The data set is described as follows: Antineoplastic activity against human HCT15 cells xenografted in nude BALB/c mouse assessed as inhibition of Ki-67 expression at 2 mg/kg, ip 3 times a week for 4 weeks by immunohistochemical analysis. It counts as functional, organism-based. On the set-up: dose 2 mg/kg. A digest of the protocol: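 HCT-15 cells (2 × 10^6 in 200 μL medium) implanted subcutaneously in flanks of BALB/c-nu (nu/nu) mice; dosing began at ca. 80 mm3 tumours; groups of five, randomized. 2 or 5 mg/kg given ip three times weekly in ethanol–cremophor–H2O (0.5:0.5:99), vehicle controls; caliper volume (3.14·L·W·H/6) three times weekly for 30 days; Ki-67 immunohistochemistry on tumour sections (1:250, 4 °C overnight, DAB, hematoxylin counterstain).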

Data set [9] relates to HCT-15. The data set is described as follows: Cell cycle arrest at M phase in human HCT15 cells assessed as decrease in cyclin B1 level at 5 to 20 uM after 12 to 24 hrs by Western blot analysis. In kind it is functional, cell-based. In outline:
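HCT-15 cells in RPMI/10% FBS exposed to test compound at various concentrations; lysates quantified by BCA, 30–50 μg protein run on 10% SDS-PAGE, transferred to PVDF, blocked 1 h in 5% milk/PBST, primary antibodies overnight at 4 °C, HRP anti-mouse IgG 1:1500 for 3 h at room temperature, ECL detection.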

Broadly, the IC50 is the concentration that inhibits the measured activity by half. A lower IC50 goes with higher potency. In the case of `C[C@H]1CC[C@@]2(OC1)O[C@H]1C[C@H]3[C@@H]4CC[C@@H]5C[C@@H](O[C@@H]6O[C@H](CO)[C@H](O)[C@H](O)[C@H]6O[C@@H]6O[C@H](CO)[C@@H](O)[C@H](O)[C@H]6O)CC[C@]5(C)[C@H]4CC[C@]3(C)[C@H]1[C@@H]2C` [TIMOSAPONIN AIII], the Activity result in the data set on Mus musculus was “Non-toxic”; in the data set on HCT-15 [1], “tde”. Moreover, the result in the data set on HCT-15 [2], with HCT-15 [3], in the data set on HCT-15 [6], in the data set with HCT-15 [7], in the data set with HCT-15 [8] and in the data set with HCT-15 [9] was Active. In addition, the outcome in the data set with HCT-15 [4] was inactive. Further, the IC50 in the data set on HCT-15 [5] came to 6.1 µM; with SW-620 it was 11.1 µM.
